Source: PubChem BioAssay
Compounds with a hit are over-represented: about 5.1% of the library has one in this group of screens.
APP 5'UTR act: APP 5'UTR luciferase reporter activation | activation, % at 2 µM | SH-SY5Y APP 5'UTR luciferase reporter, luminescence; zero percent = DMSO vehicle wells | 190,000 compounds, 1% hits;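 active = activation above a set limit, based on mean plus 3 SD of controls, cut at about 140% in these data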
STAT3 inh: inhibitors of IL-6 induced STAT3 signaling; 190,000 compounds, 0.89% hits; U3A cells, IL-6 STAT3-luciferase reporter, luminescence; host cell line lacks STAT1; inhibition, % at 5.5 µM;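 active = inhibition above the mean inhibition across all screened compounds plus 3 SD, cut at about 44% in these data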
STAT1 blocker: inhibitors of IFN-gamma induced STAT1 signaling. AID 920. 200,000 compounds, 0.35% hits. NIH 3T3 STAT1-luciferase reporter, luminescence. inhibition, % at 5.5 µM;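 active = inhibition above a set limit, the mean inhibition across all tested compounds plus 3 SD, cut at about 34% in these data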
STAT1 act-1: STAT1 signaling activation; NIH 3T3 STAT1-luciferase reporter, IFN-gamma, luminescence; 100% = IFN-gamma alone, no compound; activation (% of control), % at 5.5 µM; 200,000 compounds, 2.6% hits;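 active = activation above the screen-wide mean activation plus 3 SD, cut at about 130% in these data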
NF-kB neuron act: compounds increasing NF-kB expression in human neuronal cells | 190,000 compounds, 1.6% hits | NF-kB reporter expression; stronger effect = higher value | fold change at 12.5 µM; in the data active = fold change above about 3.3
STAT3 act-1: activators of IL-6 induced STAT3 signaling; U3A cells, IL-6 STAT3-luciferase reporter, luminescence; 100% = signal with IL-6 EC80 alone; activation (% of control), % at 5.6 µM; 190,000 compounds, 0.91% hits;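 active = activation above the screen-wide mean of compound activation plus 3 SD, cut at about 130% in these data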
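system = STAT3-luciferase reporter U3A cells | reagent = IL-6 stimulus at 33 ng/mL final | timing = 1 h compound pre-exposure, 6 h IL-6 stimulation, 37 °C | measured by = luminescence | evaluation = % activation versus median of IL-6-stimulated wells | control set = IL-6-only wells as 100% reference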
STAT3 act-2: STAT3 activation, confirmation assay | shares compounds with STAT3 act-1 | U3A STAT3-luciferase reporter, IL-6 potentiation, luminescence; U3A cells lack STAT1; 100 means same as IL-6 alone | potentiation (% of control), % at 5.7 µM | 1,200 compounds, 64% hits | AID 1267;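 active = percent activation of the STAT3 luciferase reporter above a set limit taken from the earlier primary screen, cut at about 130% in these data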
NFkB act 2: activates NF-kappaB, counter-screen to STAT3 activators | shares compounds with STAT3 act-1 | human cells, NF-kappaB reporter activation | activation (% of control), % at 5.7 µM | 1,200 compounds, 11% hits | AID 1309; in the data active = activation above about 120%;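 also: reporter induced by TNF-alpha stimulation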
STAT1 act-2: counter-screen for STAT3 activators: STAT1 activation | AID 1318 | NIH 3T3 STAT1-luciferase reporter, IFN-gamma, luminescence | activation (% of control), % at 5.7 µM | shares compounds with STAT3 act-1 | 1,200 compounds, 13% hits;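 active = activation above the solvent-only control well mean plus 3 SD, set per screening run, cut at about 120% in these data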
Large screens that a line does not name were inactive (follow-up assays come after a bar, where shown).

O=C(/C=C/c1ccc(Cl)cc1Cl)c1nc2ccccc2[nH]1	none
O=C(COC(=O)C1CC1)Nc1ccc2c(c1)OCO2	none
CSc1ccc(/C=N/NC(=O)CNc2ccc3ccccc3c2)cc1	STAT3 act-1 146 | STAT3 act-2 140 | NFkB act 2 inactive | STAT1 act-2 inactive
O=c1c(Cl)c(N/N=C/c2ccc(Br)cc2)cnn1-c1ccccc1	STAT3 act-1 150 | STAT3 act-2 inactive | NFkB act 2 inactive | STAT1 act-2 inactive
Cc1ccc(O)c(N=CC2=C(O)c3ccccc3C2=O)c1	NF-kB neuron act 4.2, STAT3 act-1 149 | STAT3 act-2 138 | NFkB act 2 128 | STAT1 act-2 inactive
CCOC(=O)N1CCN(S(=O)(=O)c2cc(OCC(=O)NC3CCCCC3)c(C)cc2Cl)CC1	none
O=C(NCc1cccc(C(F)(F)F)c1)C1CC(c2c(Cl)cccc2Cl)=NO1 (stereo not given)	none
O=C(Nc1ccc(N2CCCCC2)cc1)C(Cl)c1ccccc1 (stereo not given)	none
Cc1c(Cl)c([N+](=O)[O-])nn1CC(=O)NC12CC3CC(CC(C3)C1)C2	none
Cc1ccc2[nH]c(C)c(/C=N/Nc3nc4ccccc4s3)c2c1	STAT3 act-1 139 | STAT3 act-2 134 | NFkB act 2 inactive | STAT1 act-2 inactive
CCOn1c(=O)c(-c2cc3ccccc3o2)[n+]([O-])c2ccccc21	STAT3 act-1 154 | STAT3 act-2 179 | NFkB act 2 128 | STAT1 act-2 158
CCn1c(SCC(=O)Nc2cccc(C)n2)nc2c1c(=O)n(C)c(=O)n2C	none
CSc1nsc(SCC(=O)NC2CCCCC2)n1	STAT3 act-1 137 | STAT3 act-2 inactive | NFkB act 2 inactive | STAT1 act-2 inactive
C/C(=N\Nc1ccccn1)c1ccc(C#N)cc1	none
O=C(Nc1ccccc1)c1ccc2ccccc2n1	APP 5'UTR act 179, NF-kB neuron act 6.6, STAT3 act-1 153 | STAT3 act-2 188 | NFkB act 2 141 | STAT1 act-2 176
c1ccc(-c2cc3ccccc3nc2N2CCCC2)cc1	STAT3 act-1 136.4 | STAT3 act-2 inactive | NFkB act 2 inactive | STAT1 act-2 inactive
O=S(=O)(Nc1nc2ccccc2s1)c1ccc(Cl)s1	STAT3 act-1 138 | STAT3 act-2 inactive | NFkB act 2 inactive | STAT1 act-2 inactive
Cc1ccc(N/N=C2\CS(=O)(=O)N(C)c3ccsc32)cc1	STAT3 act-1 141 | STAT3 act-2 144 | NFkB act 2 121 | STAT1 act-2 inactive
CC(=O)C1=C(O)C(=O)N(CCc2ccccc2)C1c1ccccc1[N+](=O)[O-] (stereo not given)	none
Nc1ncnc(Oc2cccc3cccnc23)c1[N+](=O)[O-]	none (no result: NF-kB neuron act)
COc1ccccc1/C=C(/CC(=O)NCc1ccc(F)cc1)c1nc2ccccc2s1	STAT3 act-1 136 | STAT3 act-2 inactive | NFkB act 2 inactive | STAT1 act-2 inactive
C/C(N)=C(/C#N)C(=O)CSc1nnc(COc2ccccc2Cl)o1	STAT3 act-1 139 | STAT3 act-2 134 | NFkB act 2 inactive | STAT1 act-2 inactive
CN1C(=O)/C(=N\OC(=O)c2cccc3ccccc23)c2ccccc21	STAT3 act-1 141 | STAT3 act-2 inactive | NFkB act 2 inactive | STAT1 act-2 inactive
O=C(Nc1ccccc1N1CCN(C(=O)c2ccccc2)CC1)c1cc2ccccc2o1	STAT3 act-1 142 | STAT3 act-2 inactive | NFkB act 2 inactive | STAT1 act-2 inactive
Cc1cccc(SCC(=O)Nc2ccccc2[N+](=O)[O-])c1	none
COC(=O)c1ccccc1S(=O)(=O)Nc1ccc2cn[nH]c2c1	STAT3 act-1 143 | STAT3 act-2 inactive | NFkB act 2 inactive | STAT1 act-2 inactive
